Reference: ChEMBL document CHEMBL4270513, “Replacement of Arg with Nle and modified D-Phe in the core sequence of MSHs, Ac-His-D-Phe-Arg-Trp-NH2, leads to hMC1R selectivity and pigmentation” (Eur J Med Chem, 2018)
pEC50, pIC50: −log10 of the molar value. Square brackets hold non-standard residues; d marks the D form. Peptide text beside a SMILES is read from it. dPhe(4-Cl) = N[C@H](Cc1ccc(Cl)cc1)C(=O)O; dPhe(4-F) = N[C@H](Cc1ccc(F)cc1)C(=O)O; Nle = CCCC[C@H](N)C(=O)O

Target: T1, Melanocortin receptor 3 (Homo sapiens, UniProt P41968)
T1 sequence (P41968 whole entry): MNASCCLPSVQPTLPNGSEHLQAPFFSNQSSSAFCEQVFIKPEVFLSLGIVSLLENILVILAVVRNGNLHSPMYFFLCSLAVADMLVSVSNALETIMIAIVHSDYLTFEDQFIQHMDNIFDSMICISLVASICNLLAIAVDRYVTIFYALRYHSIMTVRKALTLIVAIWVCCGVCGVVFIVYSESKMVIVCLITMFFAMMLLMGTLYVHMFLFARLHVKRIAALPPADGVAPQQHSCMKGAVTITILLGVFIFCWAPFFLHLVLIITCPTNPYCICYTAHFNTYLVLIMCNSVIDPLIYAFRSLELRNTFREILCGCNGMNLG
Assay: Displacement of [125I]-[Nle4,d-Phe7]-alpha-MSH from human MC3R expressed in HEK293 cells after 40 mins by gamma counting analysis
Assay type: cell-based

First: CCCC[C@H](NC(=O)[C@@H](Cc1ccccc1)NC(=O)[C@@H]1CCCN1C(C)=O)C(=O)N[C@@H](Cc1c[nH]c2ccccc12)C(N)=O (Ac-P[dF][Nle]W-NH2)
Second: CCCC[C@H](NC(=O)[C@@H](Cc1ccc(F)cc1)NC(=O)[C@@H]1CCCN1C(C)=O)C(=O)N[C@@H](Cc1c[nH]c2ccccc12)C(N)=O (Ac-P[dPhe(4-F)][Nle]W-NH2)
The pIC50 of the first is lower: less than 6.00 for the first, 7.33 for the second.

For CCCC[C@H](NC(=O)[C@@H](Cc1ccc(Cl)cc1)NC(=O)[C@@H]1CCCN1C(C)=O)C(=O)N[C@@H](Cc1c[nH]c2ccccc12)C(N)=O (Ac-P[dPhe(4-Cl)][Nle]W-NH2), the pIC50 was less than 6.00.

Target: T1, Melanocortin receptor 3
Assay: Agonist activity at human MC3R expressed in HEK293 cells at 10 uM after 3 mins by cAMP assay relative to MT-2
Assay type: functional, cell-based
In short: (§1)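 cAMP produced at a single 10 μM peptide concentration, expressed as % of the response to MT-II run as control; 0% accumulation reported as no activity.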

Going from CCCC[C@H](NC(=O)[C@@H](Cc1ccccc1)NC(=O)[C@@H]1CCCN1C(C)=O)C(=O)N[C@@H](Cc1c[nH]c2ccccc12)C(N)=O (Ac-P[dF][Nle]W-NH2) to CCCC[C@H](NC(=O)[C@@H](Cc1ccc(F)cc1)NC(=O)[C@@H]1CCCN1C(C)=O)C(=O)N[C@@H](Cc1c[nH]c2ccccc12)C(N)=O (Ac-P[dPhe(4-F)][Nle]W-NH2), the Activity rises from 0% to 56%.

Going from CC(=O)N[C@@H](Cc1cnc[nH]1)C(=O)N[C@H](Cc1ccccc1)C(=O)N[C@@H](CCCNC(=N)N)C(=O)N[C@@H](Cc1c[nH]c2ccccc12)C(N)=O to CCCC[C@H](NC(=O)[C@@H](Cc1ccc(Cl)cc1)NC(=O)[C@@H]1CCCN1C(C)=O)C(=O)N[C@@H](Cc1c[nH]c2ccccc12)C(N)=O (Ac-P[dPhe(4-Cl)][Nle]W-NH2), the Activity falls from 100% to 23.1%.

Target: T2, Melanocyte-stimulating hormone receptor (Homo sapiens, UniProt Q01726)
Assay: Agonist activity at human MC1R expressed in HEK293 cells after 3 mins by cAMP assay
Assay type: functional, cell-based
Target sequence in this assay (Q01726 whole entry): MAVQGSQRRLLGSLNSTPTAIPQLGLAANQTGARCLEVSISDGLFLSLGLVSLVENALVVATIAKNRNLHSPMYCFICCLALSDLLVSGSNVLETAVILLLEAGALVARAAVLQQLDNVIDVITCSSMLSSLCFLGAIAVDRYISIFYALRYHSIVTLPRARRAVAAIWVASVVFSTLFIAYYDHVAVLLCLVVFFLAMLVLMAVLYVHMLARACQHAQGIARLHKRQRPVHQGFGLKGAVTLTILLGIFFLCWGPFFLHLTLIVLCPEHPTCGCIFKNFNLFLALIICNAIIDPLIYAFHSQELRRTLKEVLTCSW

Going from CCCC[C@H](NC(=O)[C@@H](Cc1ccc(F)cc1)NC(=O)[C@@H]1CCCN1C(C)=O)C(=O)N[C@@H](Cc1c[nH]c2ccccc12)C(N)=O (Ac-P[dPhe(4-F)][Nle]W-NH2) to CCCC[C@H](NC(=O)[C@@H](Cc1ccc(Cl)cc1)NC(=O)[C@@H]1CCCN1C(C)=O)C(=O)N[C@@H](Cc1c[nH]c2ccccc12)C(N)=O (Ac-P[dPhe(4-Cl)][Nle]W-NH2), the pEC50 rises from less than 6.00 to 8.52.

Target: T1, Melanocortin receptor 3
Assay: Displacement of [125I]-[Nle4,d-Phe7]-alpha-MSH from human MC3R expressed in HEK293 cells at 10 uM after 40 mins by gamma counting analysis relative to control
Assay type: cell-based
In short: (§2)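 Binding efficiency = maximal % displacement of [125I]-NDP-α-MSH observed at 10 μM peptide; 0% displacement at 10 μM scored as no binding.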

Compared with CCCC[C@H](NC(=O)[C@@H](Cc1ccccc1)NC(=O)[C@@H]1CCCN1C(C)=O)C(=O)N[C@@H](Cc1c[nH]c2ccccc12)C(N)=O (Ac-P[dF][Nle]W-NH2), CCCC[C@H](NC(=O)[C@@H](Cc1ccc(F)cc1)NC(=O)[C@@H]1CCCN1C(C)=O)C(=O)N[C@@H](Cc1c[nH]c2ccccc12)C(N)=O (Ac-P[dPhe(4-F)][Nle]W-NH2) is lower in %max: 65% for the first, 35% for the second.

First: CC(=O)N[C@@H](Cc1cnc[nH]1)C(=O)N[C@H](Cc1ccccc1)C(=O)N[C@@H](CCCNC(=N)N)C(=O)N[C@@H](Cc1c[nH]c2ccccc12)C(N)=O
Second: CCCC[C@H](NC(=O)[C@@H](Cc1ccc(Cl)cc1)NC(=O)[C@@H]1CCCN1C(C)=O)C(=O)N[C@@H](Cc1c[nH]c2ccccc12)C(N)=O (Ac-P[dPhe(4-Cl)][Nle]W-NH2)
The %max of the first is higher: 100% for the first, 35% for the second.

Target: T2, Melanocyte-stimulating hormone receptor
Assay: Displacement of [125I]-[Nle4,d-Phe7]-alpha-MSH from human MC1R expressed in HEK293 cells at 10 uM after 40 mins by gamma counting analysis relative to control
Assay type: cell-based
In short: as §2
Target sequence in this assay (Q01726 whole entry, looked up): as the sequence (Q01726 whole entry) above

First: CCCC[C@H](NC(=O)[C@@H](Cc1ccccc1)NC(=O)[C@@H]1CCCN1C(C)=O)C(=O)N[C@@H](Cc1c[nH]c2ccccc12)C(N)=O (Ac-P[dF][Nle]W-NH2)
Second: CCCC[C@H](NC(=O)[C@@H](Cc1ccc(F)cc1)NC(=O)[C@@H]1CCCN1C(C)=O)C(=O)N[C@@H](Cc1c[nH]c2ccccc12)C(N)=O (Ac-P[dPhe(4-F)][Nle]W-NH2)
The %max of the first is lower: 0% for the first, 28% for the second.

Going from CC(=O)N[C@@H](Cc1cnc[nH]1)C(=O)N[C@H](Cc1ccccc1)C(=O)N[C@@H](CCCNC(=N)N)C(=O)N[C@@H](Cc1c[nH]c2ccccc12)C(N)=O to CCCC[C@H](NC(=O)[C@@H](Cc1ccc(Cl)cc1)NC(=O)[C@@H]1CCCN1C(C)=O)C(=O)N[C@@H](Cc1c[nH]c2ccccc12)C(N)=O (Ac-P[dPhe(4-Cl)][Nle]W-NH2), the %max falls from 100% to 18%.

Target: T3, Melanocortin receptor 5 (Homo sapiens, UniProt P33032)
T3 sequence (P33032 whole entry): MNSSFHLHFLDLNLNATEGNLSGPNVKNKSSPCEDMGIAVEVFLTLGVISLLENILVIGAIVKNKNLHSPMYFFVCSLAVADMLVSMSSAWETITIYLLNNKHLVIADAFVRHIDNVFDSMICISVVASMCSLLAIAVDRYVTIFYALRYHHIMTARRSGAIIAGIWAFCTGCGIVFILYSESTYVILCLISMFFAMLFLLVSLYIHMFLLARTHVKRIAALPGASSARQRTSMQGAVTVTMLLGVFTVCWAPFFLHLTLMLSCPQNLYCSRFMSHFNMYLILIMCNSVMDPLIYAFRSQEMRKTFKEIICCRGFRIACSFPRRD
Assay: Agonist activity at human MC5R expressed in HEK293 cells at 10 uM after 3 mins by cAMP assay relative to MT-2
Assay type: functional, cell-based
In short: as §1

CCCC[C@H](NC(=O)[C@@H](Cc1ccccc1)NC(=O)[C@@H]1CCCN1C(C)=O)C(=O)N[C@@H](Cc1c[nH]c2ccccc12)C(N)=O (Ac-P[dF][Nle]W-NH2) and CCCC[C@H](NC(=O)[C@@H](Cc1ccc(F)cc1)NC(=O)[C@@H]1CCCN1C(C)=O)C(=O)N[C@@H](Cc1c[nH]c2ccccc12)C(N)=O (Ac-P[dPhe(4-F)][Nle]W-NH2) are the same in Activity: 0% for the first, 0% for the second.

Going from CC(=O)N[C@@H](Cc1cnc[nH]1)C(=O)N[C@H](Cc1ccccc1)C(=O)N[C@@H](CCCNC(=N)N)C(=O)N[C@@H](Cc1c[nH]c2ccccc12)C(N)=O to CCCC[C@H](NC(=O)[C@@H](Cc1ccc(Cl)cc1)NC(=O)[C@@H]1CCCN1C(C)=O)C(=O)N[C@@H](Cc1c[nH]c2ccccc12)C(N)=O (Ac-P[dPhe(4-Cl)][Nle]W-NH2), the Activity falls from 63% to 0%.

Target: T2, Melanocyte-stimulating hormone receptor
Assay: Agonist activity at human MC1R expressed in HEK293 cells at 10 uM after 3 mins by cAMP assay relative to MT-2
Assay type: functional, cell-based
In short: as §1
Target sequence in this assay (Q01726 whole entry, looked up): as the sequence (Q01726 whole entry) above

First: CCCC[C@H](NC(=O)[C@@H](Cc1ccccc1)NC(=O)[C@@H]1CCCN1C(C)=O)C(=O)N[C@@H](Cc1c[nH]c2ccccc12)C(N)=O (Ac-P[dF][Nle]W-NH2)
Second: CCCC[C@H](NC(=O)[C@@H](Cc1ccc(F)cc1)NC(=O)[C@@H]1CCCN1C(C)=O)C(=O)N[C@@H](Cc1c[nH]c2ccccc12)C(N)=O (Ac-P[dPhe(4-F)][Nle]W-NH2)
The Activity of the first is lower: 0% for the first, 46% for the second.

First: CC(=O)N[C@@H](Cc1cnc[nH]1)C(=O)N[C@H](Cc1ccccc1)C(=O)N[C@@H](CCCNC(=N)N)C(=O)N[C@@H](Cc1c[nH]c2ccccc12)C(N)=O
Second: CCCC[C@H](NC(=O)[C@@H](Cc1ccc(Cl)cc1)NC(=O)[C@@H]1CCCN1C(C)=O)C(=O)N[C@@H](Cc1c[nH]c2ccccc12)C(N)=O (Ac-P[dPhe(4-Cl)][Nle]W-NH2)
The Activity of the first is higher: 100% for the first, 63% for the second.

Target: T3, Melanocortin receptor 5
Assay: Displacement of [125I]-[Nle4,d-Phe7]-alpha-MSH from human MC5R expressed in HEK293 cells at 10 uM after 40 mins by gamma counting analysis relative to control
Assay type: cell-based
In short: as §2

CCCC[C@H](NC(=O)[C@@H](Cc1ccccc1)NC(=O)[C@@H]1CCCN1C(C)=O)C(=O)N[C@@H](Cc1c[nH]c2ccccc12)C(N)=O (Ac-P[dF][Nle]W-NH2) and CCCC[C@H](NC(=O)[C@@H](Cc1ccc(F)cc1)NC(=O)[C@@H]1CCCN1C(C)=O)C(=O)N[C@@H](Cc1c[nH]c2ccccc12)C(N)=O (Ac-P[dPhe(4-F)][Nle]W-NH2) are the same in %max: 0% for the first, 0% for the second.

First: CC(=O)N[C@@H](Cc1cnc[nH]1)C(=O)N[C@H](Cc1ccccc1)C(=O)N[C@@H](CCCNC(=N)N)C(=O)N[C@@H](Cc1c[nH]c2ccccc12)C(N)=O
Second: CCCC[C@H](NC(=O)[C@@H](Cc1ccc(Cl)cc1)NC(=O)[C@@H]1CCCN1C(C)=O)C(=O)N[C@@H](Cc1c[nH]c2ccccc12)C(N)=O (Ac-P[dPhe(4-Cl)][Nle]W-NH2)
The %max of the first is higher: 100% for the first, 0% for the second.

Target: T1, Melanocortin receptor 3
Assay: Agonist activity at human MC3R expressed in HEK293 cells after 3 mins by cAMP assay
Assay type: functional, cell-based

CCCC[C@H](NC(=O)[C@@H](Cc1ccc(F)cc1)NC(=O)[C@@H]1CCCN1C(C)=O)C(=O)N[C@@H](Cc1c[nH]c2ccccc12)C(N)=O (Ac-P[dPhe(4-F)][Nle]W-NH2) and CCCC[C@H](NC(=O)[C@@H](Cc1ccc(Cl)cc1)NC(=O)[C@@H]1CCCN1C(C)=O)C(=O)N[C@@H](Cc1c[nH]c2ccccc12)C(N)=O (Ac-P[dPhe(4-Cl)][Nle]W-NH2) cannot be ordered by pEC50: less than 6.00 for the first, less than 6.00 for the second.

Target: T2, Melanocyte-stimulating hormone receptor
Assay: Displacement of [125I]-[Nle4,d-Phe7]-alpha-MSH from human MC1R expressed in HEK293 cells after 40 mins by gamma counting analysis
Assay type: cell-based
Target sequence in this assay (Q01726 whole entry): as above

Going from CCCC[C@H](NC(=O)[C@@H](Cc1ccc(F)cc1)NC(=O)[C@@H]1CCCN1C(C)=O)C(=O)N[C@@H](Cc1c[nH]c2ccccc12)C(N)=O (Ac-P[dPhe(4-F)][Nle]W-NH2) to CCCC[C@H](NC(=O)[C@@H](Cc1ccc(Cl)cc1)NC(=O)[C@@H]1CCCN1C(C)=O)C(=O)N[C@@H](Cc1c[nH]c2ccccc12)C(N)=O (Ac-P[dPhe(4-Cl)][Nle]W-NH2), the pIC50 falls from 9.13 to 8.72 (0.41 log units). The first is the more potent here.
